In the library only some 0.63% were active in any assay of this set; here they are far more common.
GSK3A inh = blockers of GSK3A enzyme activity – biochemical, luminescence, cell-free homogeneous, HTS, primary screen; Glycogen synthase kinase-3 alpha (Homo sapiens), P49840; GSK-3 alpha kinase, ADP-Glo luminescence, 60 min; inhibition, % at 10 µM; actives 0.1% (n = 320,000); AID 2650, 2010;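 active = more than half of replicates show inhibition above 20%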;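 note: GST-tagged GSK-3 alpha with peptide substrate and 25 µM ATP; 0% = DMSO neutral wells and 100% = GW8510 positive control wells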
Target sequence (P49840 whole entry, looked up): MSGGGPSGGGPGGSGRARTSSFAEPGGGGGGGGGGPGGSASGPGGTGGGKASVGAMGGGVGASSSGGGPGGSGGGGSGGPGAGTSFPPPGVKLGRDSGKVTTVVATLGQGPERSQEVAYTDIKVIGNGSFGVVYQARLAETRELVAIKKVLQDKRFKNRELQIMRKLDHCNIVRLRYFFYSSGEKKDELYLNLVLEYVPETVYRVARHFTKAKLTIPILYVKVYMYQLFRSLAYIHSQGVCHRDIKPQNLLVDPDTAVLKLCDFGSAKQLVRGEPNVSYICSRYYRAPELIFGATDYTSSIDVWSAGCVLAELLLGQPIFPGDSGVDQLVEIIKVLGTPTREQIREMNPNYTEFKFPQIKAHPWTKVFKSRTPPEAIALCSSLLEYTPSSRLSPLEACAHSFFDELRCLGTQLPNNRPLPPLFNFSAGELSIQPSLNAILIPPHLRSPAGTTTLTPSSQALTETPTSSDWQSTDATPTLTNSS
GSK3beta inhib = human GSK3beta kinase inhibitors, primary screen, biochemical, cell-free homogeneous, HTS | GST-GSK3beta kinase, ADP-Glo luminescence, 60 min; hits give low values | actives 0.038% (n = 300,000) | activity score (negative = inhibition), % at 10 µM | Glycogen synthase kinase-3 beta (Homo sapiens), P49841;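 active = more than half of replicate wells score below -50%, meaning over 50% inhibition versus plate controls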;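 note: 0% = median DMSO wells and -100% = median GW8510 positive control wells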
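Assay system: GST-tagged human GSK3beta kinase, cell-free; Input: 1.6 ng GSK3beta; Medium: Tris/MgCl2 kinase buffer; Timing: 60 min enzyme reaction, room temperature; Signal: ADP-Glo luminescence quantifying ADP generated by kinase; Evaluation: score relative to plate controls; Benchmarks: DMSO neutral wells and GW8510 at 20 µM as positive.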
DSG3 Ab inh = inhibitors of pemphigus antibody binding to DSG3, primary screen, biochemical, bead-based, flow cytometry, scFv-GFP | DSG3-coupled beads, scFv-anti-DSG3-GFP binding; hits give low values | binding (percent of control), % at 10 µM | actives 0.48% (n = 310,000);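 active = binding more than 3 SD below its plate's average and above zero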;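 note: hits lower antibody fragment binding to DSG3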
MT1-MMP act inh = blockers of MT1-MMP proenzyme processing, primary screen, HT1080 RFP-PRO-GFP cells, GFP/RFP fluorescence; Matrix metalloproteinase-14 (Homo sapiens), P50281; AID 651647, 2012; GFP/RFP ratio fluorescence, overnight; percent of plate control window, DMSO zero; actives 0.061% (n = 360,000); GFP/RFP ratio change, % at 20 µM;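 active = GFP/RFP ratio change of at least 30% with cell ATP level not reduced by more than half and red fluorescence within 50% of control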
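Test system: HT1080 cells expressing an RFP-PRO-GFP fluorescent reporter construct / Compound dosing: single-point 20 µM compound, 1% DMSO / Schedule: cells overnight before dosing, compound overnight, 37 °C, 5% CO2 / Evaluation: GFP/RFP fluorescence ratio / Control set: DMSO and RFP-L50D-GFP cell wells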
STK33 kinase inh = inhibitors of purified STK33 kinase, primary screen, biochemical, ADP-Glo luminescence, homogeneous, cell-free; MBP phosphorylation; actives 0.073% (n = 320,000); inhibition, % at 10 µM; AID 2661, 2010; Serine/threonine-protein kinase 33 (Homo sapiens), Q9BYT3;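 active = inhibition at or above 25%, using the most active replicate where run in duplicate; inactive = inhibition below 25%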
* hit, by the source's call; nt = no result given.

SMILES | GSK3A inh | GSK3beta inhib | DSG3 Ab inh | MT1-MMP act inh | STK33 kinase inh
O=c1[nH]c(=O)n(C2CCCCC2)c(O)c1C=NCCCn1ccnc1 | 67* | 2 | 103 | -5 | -1
O=C(O)CCC(=O)NCCC1=c2ccccc2=N/C1=C\c1c(O)n(Cc2ccc(F)cc2)c(=S)[nH]c1=O | -4 | 13 | 67* | -9 | -1
C[C@@H]1CN([C@H](C)CO)C(=O)c2c(c3ccccc3n2C)-c2ccccc2CO[C@H]1CN(C)Cc1ccc2c(c1)OCCN2C | nt | nt | 102 | 2 | nt
CN1/C(=C\C=C\C2=[N+](C)c3ccc4ccccc4c3C2(C)C)C(C)(C)c2ccccc21 | 71* | nt | nt | nt | 26*
NC(=O)c1cn(C2OC(CO)C(O)C2O)c2ncnc(N)c12 (configuration not stated) | 72* | 0 | 86 | -47 | 13
CCOC(=O)[C@]12Cc3cc(Cl)ccc3[C@H]1N(C1CCCCC1)C(=O)c1cc(OC)ccc12 | nt | nt | nt | -54 | nt
O=C1NC(=O)C(=Cc2ccc(-c3ccc(S(=O)(=O)N4CCOCC4)cc3)o2)C(=O)N1 | 2 | 1 | 99 | 1 | -2
CN(C)S(=O)(=O)c1cc(NC(=O)COC(=O)Cc2ccccc2)ccc1Cl | -1 | 1 | 88* | -3 | -1
CCN(CC)CCN=Cc1c(O)n(C2CCCCCC2)c(=O)[nH]c1=O | 13 | -4 | nt | -1 | 1
CC(=NCCCn1ccnc1)c1c(O)n(C2CCCCC2)c(=O)[nH]c1=O | 67* | 1 | 118 | 4 | -1
CN(C)S(=O)(=O)c1cc(NC(=O)C[N+]23CCN(CC2)CC3)ccc1Cl | -2 | 5 | 103 | 2 | -2
CC(O)C1C=CC=CC(=O)OC2CC3OC4C5OC5(C)C(O)CC4(COC(=O)C(O)C(C)CCO1)C2(C)C31CO1 (configuration not stated) | nt | nt | 74* | -44 | nt
O=C1CC=C2C3CC4N(CCC45c4cc(O)c(O)cc4N1C25)CC3=CCBr (configuration not stated) | nt | nt | 54* | 2 | nt
CCOP(=O)(OCC)C(NC(=O)c1cccc([N+](=O)[O-])c1)C(Cl)(Cl)Cl (configuration not stated) | 0 | -5 | 83* | 4 | 0
O=C(N/N=C/c1c(O)n(Cc2ccc(F)cc2)c(=O)[nH]c1=O)c1ccccc1 | 0 | -6 | 103 | 0 | 0
CCN1/C(=C/C=C/C2=[N+](CC)c3ccccc3C2(C)C)C(C)(C)c2ccccc21 | nt | nt | 114 | 15 | nt
Cc1ccc([C@@H]2C[C@H]3[C@@H](CN2S(=O)(=O)c2ccc(Cl)cc2)C(=O)C[C@@H](c2ccccc2F)N3S(=O)(=O)c2ccc(C)cc2)cc1 | nt | nt | 99 | -1 | nt
Cc1nc(N2CCN(Cc3ccc4c(c3)OCO4)CC2)[nH]c(=O)c1C | nt | 2 | 95 | 1 | nt
CN1C(=O)/C(=C/C=C/c2ccco2)C(=O)NC1=S | 5 | 7 | 19* | -9 | 11
CCC(c1nnnn1-c1ccc(OC)cc1)N1CCC2(CC1)C(=O)NCN2c1ccccc1 (configuration not stated) | nt | nt | nt | 0 | nt
C#C[C@]1(O)CC[C@H]2[C@@H]3CCC4=Cc5nc6nc7ccccc7n6cc5C[C@]4(C)[C@H]3CC[C@@]21C | 0 | nt | 63* | -48 | 0
O=C1NC(=O)C(=Cc2ccc(-c3ccc(Cl)cc3)o2)C(=O)N1 | -6 | -3 | 72* | -8 | -2
O=C(CCNC(=O)N1C[C@H]2C[C@@H](C1)c1cccc(=O)n1C2)Nc1ccc(F)cc1 | 0 | 5 | 80* | 0 | 0
CC(C)(OOC1(c2ccccc2)NC(=O)c2ccccc21)c1ccccc1 (configuration not stated) | nt | nt | nt | 2 | nt
O=C1NCN(c2ccccc2)C12CCN(C(c1cccc3ccccc13)c1nnnn1C1CCCCC1)CC2 (configuration not stated) | nt | nt | nt | -1 | nt
